# Only some compounds are listed: those with a hit (about 3.5% of all), similar ones and a draw of the others.
# MrgX1 ag – agonists of human MrgX1 receptor; Q96LB2; MrgX1-HEK293 cells, Fluo-4 calcium fluorescence, agonist mode; hits give high values; B-score at 10 µM; 310,000 compounds, 0.44% hits;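 active = calcium response B-score plate-corrected fluorescence ratio at least 3 library SD, with starting fluorescence B-score inside 5 SD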
# Target sequence (Q96LB2 whole entry, looked up): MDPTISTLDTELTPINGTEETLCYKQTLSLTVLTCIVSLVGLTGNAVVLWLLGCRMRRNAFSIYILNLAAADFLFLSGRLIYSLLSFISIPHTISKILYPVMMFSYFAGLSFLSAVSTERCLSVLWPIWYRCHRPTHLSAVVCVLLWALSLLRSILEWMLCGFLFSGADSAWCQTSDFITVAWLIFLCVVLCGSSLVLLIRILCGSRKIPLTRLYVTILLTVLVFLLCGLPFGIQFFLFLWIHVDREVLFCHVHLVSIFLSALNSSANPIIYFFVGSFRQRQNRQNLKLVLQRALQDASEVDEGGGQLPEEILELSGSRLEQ
#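 Material: MrgX1-expressing HEK293 cells; input: 15,000 cells per well; doses: test compound given as first of three sequential additions; schedule: overnight plating before 1 h dye loading; technique: Fluo-4 NW calcium-flux fluorescence, kinetic read; evaluation: baseline-normalised fluorescence change ratio, B-scored; control set: plate-wise positive and negative controls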
# MrgX1 allo act – human MrgX1 positive allosteric modulation, primary screen | Q96LB2 | MrgX1-HEK293, Fluo-4 calcium flux, FDSS; hits give high values | B-score at 10 µM | 310,000 compounds, 0.63% hits;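 active = plate-corrected calcium response at least 3 library SD above typical, normal starting fluorescence, not activating the receptor alone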;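 also: compound read alongside a low EC10 to EC30 dose of BAM8-22 agonist; peak minus trough fluorescence over baseline measured at the second addition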
# RGS4 inh – human RGS4 inhibition. P49798. HEK293 M3R/RGS4 inducible, Fluo-4 calcium flux; hits give high values; triggered by carbachol at its EC20. B-score at 10 µM. 310,000 compounds, 0.45% hits;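 active = B-score, a plate-corrected calcium signal, over three deviations above library mean, with baseline fluorescence within five deviations of library mean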;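 also: RGS4 expression induced by doxycycline in cells with stable M3 receptor; B-score is computed from the integrated fluorescence ratio over baseline after carbachol; higher B-score means a larger calcium signal and so more RGS4 inhibition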
# Target sequence (P49798 whole entry, looked up): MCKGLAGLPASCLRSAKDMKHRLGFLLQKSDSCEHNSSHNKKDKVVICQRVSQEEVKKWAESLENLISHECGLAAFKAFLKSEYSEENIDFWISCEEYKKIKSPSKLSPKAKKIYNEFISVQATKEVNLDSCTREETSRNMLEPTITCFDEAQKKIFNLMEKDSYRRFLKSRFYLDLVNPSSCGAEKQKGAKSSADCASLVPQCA
# MrgX1 antag – antagonists of human MrgX1 receptor. MRGX1-HEK293 calcium flux, Fluo-4, BAM8-22 antagonism; hits give low values. B-score at 10 µM. 310,000 compounds, 1.3% hits. AID 588676;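 active = calcium-response B-score plate-corrected more than 3 library SD below zero, starting fluorescence within 5 deviations, no agonist response on first addition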;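 also: peak minus trough fluorescence over baseline after final BAM8-22 challenge near maximal dose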
# RGS4 pot – potentiators or activators of RGS4; AID 463111; 310,000 compounds, 0.92% hits; B-score at 10 µM; HEK293 M3R/inducible RGS4, carbachol calcium flux Fluo4; hits give low values;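 active = B-score of the integrated calcium signal more than 4 SD below the library mean, with starting fluorescence not abnormally high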;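 also: negative B-score means reduced calcium response which marks RGS4 activation or potentiation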
#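 Material: M3R-expressing HEK293 line, RGS4 induced by doxycycline | Schedule: Overnight RGS4 induction, 30 min dye load 37 °C, 20 min compound RT | Measured by: Fluo4 fluorescence kinetic imaging of calcium | Read-out: Integrated calcium ratio converted to B score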
# MrgX1 ag confirm – human MrgX1 agonism, re-confirmation screen; shares compounds with MrgX1 ag; MrgX1-HEK293, Fluo-4 calcium fluorescence, FDSS; activation, % at 10 µM; 600 compounds, 78% hits; AID 602412;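 active = calcium signal rise, corrected for plate position, at least 3 library SD high, with starting brightness within 5 such deviations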
# HEK293 Ca flux – activity in parental HEK293 cells lacking MrgX1. shares compounds with MrgX1 antag. 4,000 compounds, 2% hits. Fluo-4 calcium fluorescence, FDSS. fluorescence ratio F(max-min)/F0 at 10 µM;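 active = duplicate-averaged calcium fluorescence ratio at least three times the standard deviation of buffer wells, a nonspecific response in parental cells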
# HEK293 Ca counter – counter-screen for MrgX1 allosteric activators: effect in parental HEK293 cells | shares compounds with MrgX1 antag | parental HEK293 calcium flux, Fluo-4 fluorescence ratio; hits give high values | fluorescence ratio F(max-min)/F0 at 10 µM | 4,000 compounds, 0.4% hits;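 active = calcium fluorescence ratio, averaged over duplicates, at least 3 SD of the buffer-well ratio, meaning a nonspecific response in receptor-free cells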;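 also: untransfected parental HEK293 lacking MrgX1 used as counterscreen for MrgX1 allosteric activators; fluorescence change taken during the second addition on a kinetic imager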
# HEK293 Ca cntr2 – counter-screen for MrgX1 activators: effect in parental HEK293 cells; Fluo-4 calcium fluorescence (FDSS); hits give high values; 4,000 compounds, 8.7% hits; fluorescence ratio F(max-min)/F0 at 10 µM; AID 624115; shares compounds with MrgX1 antag;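 active = calcium fluorescence ratio at least three times the spread of buffer wells, meaning a non-specific response in parental cells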
# Numbers stand for hits; . = inactive; / = not tested or not shown.
SMILES,MrgX1 ag,MrgX1 allo act,RGS4 inh,MrgX1 antag,RGS4 pot,MrgX1 ag confirm,HEK293 Ca flux,HEK293 Ca counter,HEK293 Ca cntr2
CCCN(CC(=O)Nc1ccccc1C)C(=O)c1ccc(C2SCCS2)cc1,.,.,.,.,.,/,/,/,/
Cc1cc(C)nc(/N=C(\N)Nc2ccc(CC(=O)OC(C)C)cc2)n1,143,.,.,.,.,424%,.,.,90
Cn1c(SCC(N)=O)nnc1-c1ccc(S(=O)(=O)N2CCCC2)cc1,.,.,.,.,.,/,/,/,/
COc1cc(/C=C2\SC(=S)N(C(C(=O)O)c3ccccc3)C2=O)ccc1O (stereo not given),.,.,.,.,.,/,/,/,/
Cc1ccc(S(=O)(=O)N2[C@@H](c3ccccc3F)C(C(=O)O)=CC[C@H]2c2ccc(C(C)C)cc2)cc1,.,.,/,.,/,/,/,/,/
CCS(=O)(=O)N1N=C(c2cccc(NS(C)(=O)=O)c2)CC1c1ccc(C)cc1 (stereo not given),.,.,.,.,.,/,/,/,/
O=C(NC(Cc1ccccc1)C(=O)O)/C(=C/c1ccc([N+](=O)[O-])cc1)NC(=O)c1ccco1 (stereo not given),.,.,.,.,.,/,/,/,/
Cc1ccc(-c2csc(N=C(N)N)n2)c(C)c1,76,.,.,.,.,104%,.,.,.
COC(=O)c1ccccc1NC(=S)NC(=O)c1ccc(C)cc1,37,.,.,.,.,.,.,.,.
O=C(CCc1nnc2ccc(NCc3ccccc3)nn12)NC1CCCCC1,.,.,.,.,.,/,/,/,/
O=C(O)c1cccc(Nc2nc(-c3cc4ccccc4oc3=O)cs2)c1,.,.,.,.,.,/,/,/,/
COC(=O)c1cc(CSC(=N)N)ccc1OCCC(C)C,37,.,.,.,.,200%,.,.,.
Cc1ccc(-n2nc(C)c3c2OC(N)=C(C#N)C3c2ccccc2F)cc1 (stereo not given),27,.,.,.,.,163%,.,.,.
COc1cccc(-n2nnc(S(=O)(=O)c3ccc(C)cc3)c2N)c1,36.1,.,.,.,.,.,.,.,.
COc1ccccc1/C=C/CN1CCSCC1,.,.,.,.,.,/,/,/,/
CCc1ccc(S(=O)(=O)Nc2ccc(O)c3c(=O)cc(-c4ccccc4Cl)oc23)cc1,.,.,.,.,.,/,/,/,/
O=C(NC(=S)N(CCc1ccccc1)CCc1ccccc1)c1ccco1,.,.,.,.,.,/,/,/,/
O=C(Nc1ccccn1)C1CCN(C(=O)Nc2ccccc2)CC1,.,.,.,.,.,/,/,/,/
CCC(C)NC(=O)CCc1c(C)nc2c(c(C)nn2-c2ccccc2)c1C (stereo not given),.,.,.,.,.,/,/,/,/
CCOC(=O)N1CCN(C(=O)CSc2nc3c([nH]c4ccccc43)c(=O)n2CC)CC1,.,.,.,.,.,/,/,/,/
N#CC1=C(SCc2ccccc2)NC(=O)CC1c1ccco1 (stereo not given),41,.,.,.,.,180%,.,.,.
CCC1c2ccc(C)n2CCN1C(=O)Nc1ccccc1C(=O)OC (stereo not given),29,.,.,.,.,.,.,.,.
Cc1ccc(Cn2c(N)nc3ccccc32)cc1,29.6,.,.,.,.,78.0%,.,.,.
CC1CCc2sc(NC(=O)C3CC(Cl)=CCC3C(=O)O)c(C#N)c2C1 (stereo not given),28.5,.,.,.,.,.,.,.,.
O=c1c2cc(Cl)ccc2nc(-c2ccc(Cl)c(Cl)c2)n1O,151,.,.,.,-7.68,718.9%,.,.,122
SMILES,MrgX1 ag,MrgX1 allo act,RGS4 inh,MrgX1 antag,RGS4 pot,MrgX1 ag confirm,HEK293 Ca flux,HEK293 Ca counter,HEK293 Ca cntr2
COc1ccc(C2C(C#N)=C(N)Oc3cccc(O)c32)cc1 (stereo not given),28.4,.,.,.,.,.,.,.,.
c1ccc2c(c1)nc(Nc1ccc3c(c1)OCO3)c1nnnn12,29.9,.,.,.,.,207.4%,.,.,.
Cc1nn(CC(=O)Nc2ccc(Cl)cc2)c(=O)c2cc(-c3ccccc3)nn12,.,.,.,.,.,/,/,/,/
Cc1ccc(N/C(N)=N/c2nc(C)cc(C)n2)cc1,124,.,.,.,.,431.7%,.,.,97.2
NC1=NC[C@@H](Cc2ccc(O)cc2)N1CCc1cccc(F)c1,31,.,.,.,.,171%,.,.,.
CCCCCn1c(=N)c(S(=O)(=O)c2ccc(Cl)cc2)cc2c(=O)n3cccc(C)c3nc21,27,.,.,.,.,94%,.,.,.
CCOc1ccc(CN2CCC(C(=O)N3CCN(c4ccccc4F)CC3)CC2)cc1OC,.,.,.,.,.,/,/,/,/
CC(=O)NC(Cc1ccc(F)cc1)C(=O)NC1CCN(c2ncccc2[N+](=O)[O-])CC1 (stereo not given),.,.,.,.,.,/,/,/,/
CN1CCN(CCCC(=O)c2ccc(F)cc2)CC1,.,.,.,.,.,/,/,/,/
CCCOC1CCCN(C(=O)CCc2nnc(-c3ccc4c(c3)OCO4)o2)C1 (stereo not given),.,.,.,.,.,/,/,/,/
CC1(C)CC(=O)C(C(C2=C(O)CC(C)(C)CC2=O)c2ccc(Cl)c([N+](=O)[O-])c2)C(=O)C1 (stereo not given),91,.,.,.,.,.,.,.,.
CCOC(=O)C1=C(C)NC(C)=C(C(=O)OC)C1c1cccc(Cl)c1Cl (stereo not given),.,.,.,.,.,/,/,/,/
COc1ccc(C(=O)NC(=S)NNC(=O)c2ccc(C)cc2)cc1,149,.,.,.,-7.3,659%,.,.,133
CCCOc1ccc(C(=O)NNC(=S)NC(=O)c2ccco2)cc1,146,.,.,.,.,661%,.,.,127
COC(=O)C1=C(C)OC(N)=C(C#N)C1c1cc2cccc(C)c2nc1Cl (stereo not given),.,.,.,.,.,/,/,/,/
N=C(N)SCc1nc2ccccc2c(=O)n1-c1ccccc1Cl,27,.,.,.,.,203%,.,.,.
CCOCCn1c(SC(C)C(C)=O)nc2c1c(=O)[nH]c(=O)n2C (stereo not given),53,.,.,.,.,.,.,.,.
CCOC(CCNC(=O)c1cn(C)c(=O)c2c1c1ccccc1n2C)OCC,.,.,.,.,.,/,/,/,/
Cc1ccc(-c2n[nH]c(Cc3ccccc3)n2)cc1,28,.,.,.,.,97%,.,.,.
Cc1ccc(NC(=O)C(=O)NCC2CCCN2S(=O)(=O)c2cccs2)cc1 (stereo not given),.,.,.,.,.,/,/,/,/
Cc1ccc(S(=O)(=O)Nc2ccccc2F)cc1C(=O)NCCCN1CCCC1=O,.,.,.,.,.,/,/,/,/
COC(=O)C1=C(C)OC(N)=C(C#N)C1c1cc(OC)c(OCC(N)=O)cc1Cl (stereo not given),42.7,.,.,.,.,230.3%,.,.,56.5
CCOc1ccccc1NC(=O)COC(=O)C1CC(=O)N(c2c(C)cccc2C)C1 (stereo not given),28,.,.,.,.,.,.,.,.
Cc1cccc(C(=O)NNC(=S)NC(=O)c2cccs2)c1,137,.,.,.,-7.1,647%,.,.,122
